Sampled rows, rich in hits. Any-hit rate of the full collection: about 1.4%.
PERK inhibitor – block of dimerizer-induced PERK translation repression, primary screen, PERK inhibitor project, CHO PERK-DD cells, SEAP luminescence, HTS. Eukaryotic translation initiation factor 2-alpha kinase 3 (Homo sapiens), Q9NZJ5. CHO PERK-DD fusion, SEAP luminescence translation reporter. inhibition, % at 5.6 µM. hit rate 0.17% among 220,000;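 active = inhibition above the mean inhibition of all tested compounds plus 3 SD, set separately per screening campaign, cut at about 2.9% in these data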;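 also: PERK kinase domain activated by AP20187 dimerizer at 100 nM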
Platelet DG rel – inhibitors of platelet dense granule secretion, primary screen, cell-based, MLPCN, human platelets; human platelet-rich plasma, SFLLRN dense granule ATP release, luminescence; inhibition, %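 (compounds screened at 7.5 µM in platelet-rich plasma)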; hit rate 0.22% among 300,000;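 active = mean replicate score, as percent of positive control, at or above 50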
STAT3 act-1 – IL-6 driven STAT3 reporter potentiators, primary screen, U3A cells, luciferase, luminescence, MLSCN library; AID 871, 2007; IL-6 STAT3-luciferase reporter; 100% = signal with IL-6 EC80 alone; activation (% of control), % at 5.6 µM; hit rate 0.91% among 190,000;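 active = activation above the screen-wide mean of compound activation plus 3 SD, cut at about 130% in these data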
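system = STAT3-luciferase reporter U3A cells | reagent = IL-6 stimulus at 33 ng/mL final | timing = 1 h compound pre-exposure, 6 h IL-6 stimulation, 37 °C | measured by = luminescence | evaluation = % activation versus median of IL-6-stimulated wells | control set = IL-6-only wells as 100% reference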
STAT3 blocker – IL-6 driven STAT3 reporter inhibitors, primary screen, U3A cells, luciferase, luminescence, MLSCN library | hit rate 0.89% among 190,000 | IL-6 STAT3-luciferase reporter; host cell line lacks STAT1 | inhibition, % at 5.5 µM;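 active = inhibition above the mean inhibition across all screened compounds plus 3 SD, cut at about 44% in these data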
STAT1 inh-1 – STAT1 signaling inhibitors, primary screen, cell-based, HTS, luciferase reporter. NIH 3T3 STAT1-luciferase reporter, IFN-gamma, luminescence. inhibition, % at 5.5 µM. hit rate 0.35% among 200,000;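 active = inhibition above a set limit, the mean inhibition across all tested compounds plus 3 SD, cut at about 34% in these data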
STAT3 act-2 – STAT3 reporter potentiators, retest of hits, confirmation, U3A cells, luciferase, luminescence | shares compounds with STAT3 act-1 | IL-6 potentiation; U3A cells lack STAT1; 100 means same as IL-6 alone | potentiation (% of control), % at 5.7 µM | hit rate 64% among 1,200 | AID 1267, 2008;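 active = percent activation of the STAT3 luciferase reporter above a set limit taken from the earlier primary screen, cut at about 130% in these data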
NFkB act 2 – NF-kB reporter activators in human cells, counter-screen for STAT3 activator project; hit rate 11% among 1,200; activation (% of control), % at 5.7 µM; NF-kappaB reporter activation; shares compounds with STAT3 act-1; in the data active = activation above about 120%;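 also: reporter induced by TNF-alpha stimulation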
STAT1 act – STAT1 reporter activators, IFN-gamma induced, counter-screen for STAT3 activator project, cell-based, NIH 3T3, luciferase luminescence; NIH 3T3 STAT1-luciferase reporter; shares compounds with STAT3 act-1; AID 1318, 2008; hit rate 13% among 1,200; activation (% of control), % at 5.7 µM;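 active = activation above the solvent-only control well mean plus 3 SD, set per screening run, cut at about 120% in these data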
STAT1 inh-2 – STAT1 signaling inhibitors, confirmation, cell-based, HTS, luciferase reporter; shares compounds with STAT1 inh-1; NIH 3T3 STAT1-luciferase reporter, IFN-gamma, luminescence; inhibition, % at 5.5 µM; hit rate 55% among 200; AID 1263, 2008;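 active = triplicate mean inhibition exceeding the hit cutoff computed for the primary STAT1 screen, cut at about 35% in these data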
NFkB inh STAT1ct – NF-kB reporter inhibitors, TNF-alpha stimulated, counter-screen for STAT1 inhibitor project, cell-based, HEK293T, luciferase luminescence; hit rate 30% among 200; inhibition, % at 5.7 µM; AID 1303, 2008; shares compounds with STAT1 inh-1; TNF-alpha induced;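 active = inhibition above the mean of solvent-only control wells plus 3 SD of those wells, cut at about 15% in these data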
STAT3 inh STAT1c – STAT3 reporter inhibition by STAT1 hits, counter-screen for STAT1 inhibitor project, U3A cells, luciferase, luminescence, triplicate; IL-6 STAT3 luciferase reporter; cells lacking STAT1; AID 1310, 2008; inhibition, % at 5.7 µM; hit rate 20% among 200; shares compounds with STAT1 inh-1;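 active = inhibition above the mean of solvent-only control wells plus 3 SD, set per campaign, cut at about 25% in these data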
Each line names hits and unclear results; the compound was inactive in the other large screens (follow-up assays come after a bar, where shown).

Cc1ccc(-c2nc3ccccc3c(=O)n2-c2ccncc2)cc1	none
Cc1cc(C)cc(N2C(=O)NC(=O)/C(=C\c3cccn3-c3ccc(Cl)cc3)C2=O)c1	STAT1 inh-1 38.2 | STAT1 inh-2 inactive | NFkB inh STAT1ct inactive | STAT3 inh STAT1c inactive
Cc1cc(C)cc(N2C(=O)NC(=O)/C(=C\c3cccn3-c3ccccc3)C2=O)c1	none
CC(C)[C@H]1C(=O)O[C@H](C(C)C)C(=O)N(C)[C@@H](C(C)C)C(=O)O[C@H](C(C)C)C(=O)N(C)[C@@H](C(C)C)C(=O)O[C@H](C(C)C)C(=O)N1C	STAT1 inh-1 46.8 (no result: STAT3 act-1, STAT3 blocker) | STAT1 inh-2 inactive | NFkB inh STAT1ct inactive | STAT3 inh STAT1c inactive
CCC(CC)NCc1c[nH]c2ccccc12	STAT3 act-1 146.1 | STAT3 act-2 163.5 | NFkB act 2 inactive | STAT1 act inactive
C[N+]1(CC2COC(c3ccco3)O2)CCCCC1 (stereo unspecified)	none
CCCN1CCCC(C(=O)c2cc(C)c(OC)c(C)c2)C1 (stereo unspecified)	none (no result: PERK inhibitor, STAT3 act-1, STAT3 blocker, STAT1 inh-1)
O=c1c2ccccc2nc(-c2ccc(-c3ccccc3)cc2)n1-c1ccncc1	STAT3 act-1 143.9 | STAT3 act-2 134.5 | NFkB act 2 inactive | STAT1 act inactive
c1ccc2c(CN3CCCCCCC3)c[nH]c2c1	STAT3 act-1 152.8 | STAT3 act-2 149.3 | NFkB act 2 inactive | STAT1 act inactive
CCCCc1cc(=O)oc2cc(OCC(=O)N3C[C@H]4C[C@@H](C3)c3cccc(=O)n3C4)c(Cl)cc12	none (no result: PERK inhibitor, STAT3 act-1, STAT3 blocker, STAT1 inh-1)
c1ccc2c(CN3CCN(C4CCCCC4)CC3)c[nH]c2c1	STAT3 act-1 166.2 | STAT3 act-2 146.3 | NFkB act 2 inactive | STAT1 act inactive
O=c1[nH]c(=O)n(Cc2ccccc2Cl)c(O)c1/C=C1/C=CC=N1	STAT3 act-1 138.9 | STAT3 act-2 inactive | NFkB act 2 inactive | STAT1 act inactive
C=CCn1c(O)c(/C=C2/C=CC=N2)c(=O)[nH]c1=O	none
Cc1ccccc1C1=NCC(=O)N(CC(=O)NCc2ccco2)c2sc3c(c21)CCCC3	none (no result: Platelet DG rel)

Screening results from PubChem BioAssay.
